Tested on: PPC-1 cells, TRAIL potentiation, ATPlite luminescence, 24 h
Test: synergy with TRAIL in cancer cell cytotoxicity – PPC-1 cells, ATPlite luminescence, confirmation (AID 1624)
Conditions: stronger effect = higher value
How it was run: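 Test system: PPC-1 cells; Schedule: 4 h compound plus 24 h TRAIL, 37 °C; Doses: compound at 1.25 to 5 µM final concentration; Detection: ATPlite luminescence measuring cellular ATP; Probe or stimulus: TRAIL stimulus.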

[1] = compound alone cytotoxicity, at 5 µM
[2] = compound plus TRAIL, at 1.25 µM

Compound | cytotoxicity with TRAIL (at 5 µM) [%] | cytotoxicity without TRAIL [1] [%] | cytotoxicity without TRAIL (compound alone, at 1.25 µM) [%] | cytotoxicity without TRAIL (compound alone, at 2.5 µM) [%] | cytotoxicity with TRAIL [2] [%] | cytotoxicity with TRAIL (compound plus TRAIL, at 2.5 µM) [%]
CSc1nc(-c2ccc(C)cc2)nc(C(Cl)Cl)n1 | 100 | 45 | 49 | 48 | 94 | 100
CSc1nc(-c2ccccc2)nc(C(Cl)Cl)n1 | 100 | 56 | 52 | 56 | 83 | 96
CCSc1nc(-c2ccccc2)nc(C(Cl)Cl)n1 | 96 | 41 | 18 | 26 | 43 | 61

Reference: PubChem BioAssay AID1624 (Sanford-Burnham Center for Chemical Genomics, 2009)
